Each block holds one substance with its values, some of them ahead of it.
Key:
[1] = tested on: C-INSL7 antiserum (rabbit polyclonal); details: ELISA; ref Phoenix Pharmaceuticals, Inc.; cited from earlier work
[2] = tested on: [125I]C-INSL7 binding sites, rat brain membranes; assay: [125I]C-INSL7 binding to rat brain membranes; details: for inhibition of [125I]C-INSL7 binding: 1 to 1000 nM unlabeled peptide, ~0.3 nM [125I]C-INSL7, three independent experiments
[3] = tested on: cultured rat hypothalamic neurons; assay: Membrane potential, optical imaging using DiSBAC4; type: cell-based; details: 100 nM, DiSBAC4(3); for mean amplitude of membrane depolarization / mean amplitude of membrane hyperpolarization: resting potential −53 ± 2.1 mV; for mean amplitude of membrane depolarization: C-INSL7 n=7/153, INSL7 n=4; for mean amplitude of membrane hyperpolarization: C-INSL7 n=15/153, INSL7 n=6
Method in brief: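 Cultured neonatal rat hypothalamic neurons were loaded 30 min with DiSBAC4(3) in HBSS and superfused with 100 nM peptide. Fluorescence (excitation 480, emission 540 nm) was recorded at 10 points/min, background-subtracted. Calibration used 1 μM gramicidin in Na+-free solution with 17, 25 or 80 mM K+ (potentials by Nernst equation): a 1.092 fluorescence change equals 1 mV.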

[4] = tested on: cultured rat hypothalamic neurons; assay: Cytosolic Ca2+ measurement; type: cell-based; details: for mean amplitude of the first spike of [Ca2+]i oscillations, Ca2+-free / rapid and transitory increase in [Ca2+]i (single spike, no plateau), Ca2+-free: Ca2+-free HBSS with 2.5 mM EGTA; for mean amplitude of the first spike of [Ca2+]i oscillations, Ca2+-free: INSL7 n=5/76, C-INSL7 n=7; for rapid and transitory increase in [Ca2+]i (single spike, no plateau), Ca2+-free: INSL7 n=11/76, C-INSL7 n=15
Method in brief: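 Cultured neonatal rat hypothalamic neurons (5 days, serum withdrawn 12 hr before) were loaded with 5 μM fura-2 AM for 45 min at room temperature and de-esterified 45 min. They were superfused with Ca2+-free HBSS containing 2.5 mM EGTA, and 100 nM peptide was applied. [Ca2+]i was derived from the 340/380 excitation ratio (emission 510 nm, 0.3 Hz). Responding cells were counted against cells tested.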

[5] = tested on: C-INSL7 antiserum (rabbit polyclonal); assay: Pre-absorption of C-INSL7 antiserum, immunohistochemistry of rat pons sections; details: 1 μg/ml overnight
[6] = tested on: cultured rat hypothalamic neurons; assay: Cytosolic Ca2+ measurement; type: cell-based; details: for neurons responding with fast calcium transient followed by oscillations / mean amplitude of the first spike, fast calcium transient followed by oscillations: INSL7 n=8/158, C-INSL7 n=11/276
Method in brief: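 Hypothalamic neurons from 1–3-day-old rats were papain-dissociated and cultured 5 days in Neurobasal-A/10% FCS with 1 μM cytosine arabinoside, then serum-free for 12 hr. Cells were loaded with 5 μM fura-2 AM (45 min, room temperature, dark), de-esterified 45 min, then superfused with HBSS at 1 ml/min. Peptide was applied at 10–1000 nM. 340/380 ratio (emission 510 nm, 0.3 Hz) was converted to [Ca2+]i.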

GPCR135 [7] = details: cells over-expressing GPCR135; ref Liu et al., 2003 a, b; cited from earlier work
GPCR145 = details: cells over-expressing GPCR145 (so in the source); ref Liu et al., 2003 a, b; cited from earlier work
GPCR135 [8] = details: printed GPR135; ref Liu et al., 2003a, b; cited from earlier work
GPCR142 = details: printed GPR142; ref Liu et al., 2003a, b; cited from earlier work
GPCR135 (Homo sapiens) = GPCR135 (Homo sapiens) (UniProt Q9NSD7); assay: radioligand binding; details: cited from earlier work
GPCR142 (Homo sapiens) = GPCR142 (Homo sapiens) (UniProt Q8TDU9); assay: radioligand binding; details: cited from earlier work
Chain of UniProt Q8TDU9 (Q8TDU9 whole entry): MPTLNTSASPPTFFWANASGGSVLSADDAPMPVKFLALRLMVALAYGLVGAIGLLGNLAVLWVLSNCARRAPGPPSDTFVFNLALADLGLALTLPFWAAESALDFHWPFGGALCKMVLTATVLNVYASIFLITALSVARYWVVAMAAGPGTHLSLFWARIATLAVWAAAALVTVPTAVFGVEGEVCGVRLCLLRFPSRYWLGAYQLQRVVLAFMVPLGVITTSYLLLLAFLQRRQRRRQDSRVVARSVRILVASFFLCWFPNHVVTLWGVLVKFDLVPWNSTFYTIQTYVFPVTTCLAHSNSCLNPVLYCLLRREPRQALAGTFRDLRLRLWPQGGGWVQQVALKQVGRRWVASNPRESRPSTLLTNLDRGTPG

Chain of relaxin 3 (Q8WXF3 119-142): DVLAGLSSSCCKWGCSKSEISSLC
Chain of UniProt Q9NSD7 (Q9NSD7 whole entry): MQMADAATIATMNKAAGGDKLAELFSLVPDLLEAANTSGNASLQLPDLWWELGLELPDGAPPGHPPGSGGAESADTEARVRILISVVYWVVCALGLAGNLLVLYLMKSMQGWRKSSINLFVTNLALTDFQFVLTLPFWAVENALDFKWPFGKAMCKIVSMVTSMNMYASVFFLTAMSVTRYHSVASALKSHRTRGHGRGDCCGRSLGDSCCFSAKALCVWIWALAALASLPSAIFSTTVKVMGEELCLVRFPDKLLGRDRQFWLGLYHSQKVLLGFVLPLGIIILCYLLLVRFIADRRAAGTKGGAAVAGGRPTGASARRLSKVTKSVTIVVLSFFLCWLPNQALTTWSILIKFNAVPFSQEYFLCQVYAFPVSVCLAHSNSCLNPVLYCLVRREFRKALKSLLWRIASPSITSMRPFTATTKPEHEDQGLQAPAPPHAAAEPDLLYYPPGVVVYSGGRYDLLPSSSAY

Substance: C-peptide of human preproinsulin-like peptide 7 [C-INSL7]
cross-reactivity with C-INSL7 antiserum [1]: 100%
inhibition of [125I]C-INSL7 binding [2]: in a dose-dependent manner
Bmax ([2]; homologous competition, ~0.3 nM [125I]C-INSL7, pH 7.4, room temperature, 1 hr, nonspecific: 1 μM C-INSL7, n=3): 45.4 ± 20.5 fmol/mg protein
Kd ([2]; homologous competition, ~0.3 nM [125I]C-INSL7, ~0.5 mg membranes, pH 7.4, room temperature, 1 hr, nonspecific: 1 μM C-INSL7, n=3): 17.7 ± 8.2 nM
concentration of maximum inhibition of [125I]C-INSL7 binding ([2]; unlabeled peptide 1 to 1000 nM): 500 nM
fraction of neurons depolarized (n responding/tested) [3]: 7/153
fraction of neurons hyperpolarized (n responding/tested) [3]: 15/153
mean amplitude of membrane depolarization [3]: 11 ± 1.6 mV
mean amplitude of membrane hyperpolarization [3]: 7 ± 1.3 mV
mean amplitude of the first spike of [Ca2+]i oscillations, Ca2+-free ([4]; 100 nM): 497 ± 3.6 nM
rapid and transitory increase in [Ca2+]i (single spike, no plateau), Ca2+-free ([4]; 100 nM): 231 ± 2.6 nM
cells responding with calcium oscillations, Ca2+-free ([4]; 100 nM, Ca2+-free saline, 7 cells): 5%
cells responding with single Ca2+ spike, Ca2+-free ([4]; 100 nM, Ca2+-free saline, 15 cells): 11%
immunoreactivity after pre-absorption of C-INSL7 antiserum with peptide [5]: immunoreactivity was not detected
amplitude of the first spike of [Ca2+]i oscillations ([6]; 10 nM, HBSS, fura-2, n = 6): 137 ± 2.6 nM
stable (sustained) [Ca2+]i elevation ([6]; 10 nM, HBSS, fura-2, n = 6): 118 ± 2.4 nM
neurons responding with fast and sustained increase in [Ca2+]i ([6]; 100 nM, HBSS, 36 of 276): 13%
neurons responding with fast calcium transient followed by oscillations ([6]; 100 nM, HBSS): 4%
mean amplitude of the first spike, fast calcium transient followed by oscillations ([6]; 100 nM, HBSS, fura-2): 763 ± 4.2 nM
mean amplitude of fast and sustained increase in [Ca2+]i ([6]; 100 nM, HBSS, fura-2, n=36/276): 405 ± 3.1 nM
amplitude of the first spike of [Ca2+]i oscillations ([6]; 1,000 nM, HBSS, fura-2, n = 7): 1051 ± 9.8 nM
mean amplitude of fast and sustained increase in [Ca2+]i ([6]; 1,000 nM, HBSS, fura-2, n = 8): 731 ± 4.7 nM
concentration dependence of calcium oscillations ([6]; 10, 100 and 1000 nM, HBSS): also in a concentration-dependent manner
concentration dependence of fast and sustained increase in [Ca2+]i ([6]; 10, 100 and 1000 nM, HBSS): in a concentration-dependent manner
Δ[Ca2+]i, fast and sustained rise, after ryanodine pretreatment ([6]; C-INSL7 100 nM, ryanodine 5 μM, 15 min pretreatment, n = 7): 391 ± 3.6 nM

Substance: Recombinant human relaxin 3: Recombinant human relaxin 3
GTPγS binding (GPCR135 [7]): potently stimulated
cAMP formation (GPCR135 [7]): inhibited
GTPγS binding (GPCR145): potently stimulated
cAMP formation (GPCR145): inhibited

inhibition of [125I]C-INSL7 binding [2]: did not inhibit
Substance: insulin-like peptide 7 [INSL7, reference compound]
mean amplitude of membrane depolarization [3]: 9 ± 2.6 mV
mean amplitude of membrane hyperpolarization [3]: 5 ± 1.8 mV
mean amplitude of the first spike of [Ca2+]i oscillations, Ca2+-free ([4]; 100 nM): 583 ± 7.4 nM
rapid and transitory increase in [Ca2+]i (single spike, no plateau), Ca2+-free ([4]; 100 nM): 307 ± 4.2 nM
fraction of neurons with [Ca2+]i oscillations, Ca2+-free (n responding/tested) ([4]; 100 nM, Ca2+-free medium): 5/76
effect of Ca2+-free solution on calcium spike ([4]; type 1 response, Ca2+-free vs normal solution): not significantly altered in a Ca^2+-free solution
binding affinity (GPCR135 [8]): high affinity
binding affinity (GPCR142): high affinity
neurons responding with fast calcium transient followed by oscillations ([6]; 100 nM, HBSS): 5%
mean amplitude of the first spike, fast calcium transient followed by oscillations ([6]; 100 nM, HBSS, fura-2): 1268 ± 39 nM
mean increase of [Ca2+]i, fast, transitory ([6]; 100 nM, HBSS, fura-2, n=27/158): 817 ± 6.3 nM
neurons responding with fast, transitory increase of [Ca2+]i ([6]; 100 nM, HBSS, n=27/158): 17%

Substance: relaxin 3 (from UniProt Q8WXF3)
Kd (GPCR135 (Homo sapiens)): 0.31 nM
Kd (GPCR142 (Homo sapiens)): 1.9 nM

Substance: ryanodine [reference compound]
effect of ryanodine pretreatment on C-INSL7-induced [Ca2+]i oscillations ([6]; ryanodine 5 μM, 15 min, C-INSL7 100 nM): abolishing the [Ca^2+]i oscillations

Reference: publication PMC2775513 (Neuroscience, 2009)
